# Compounds with a hit are over-represented: about 3.8% of the library has one in this group of screens.
# FGF22 binding – binders of human FGF22 protein, primary screen, FGF22 synaptogenesis inhibitor project, biophysical, thermal shift, single point; Fibroblast growth factor 22 (Homo sapiens), Q9HCT0; recombinant FGF22 thermal shift, SYPRO orange fluorescence; percent of sucrose octasulfate shift, DMSO zero; activity (Tm shift, normalised), % at 9.99 µM; 1.5% of 340,000 active; AID 651658, 2012;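 active means mean Tm shift, scaled 0 neutral to 100 positive control, at about 1.3% or above, every replicate too, limit read from the data; inconclusive means no clear call, values can overlap the other calls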
# Target sequence (Q9HCT0 whole entry, looked up): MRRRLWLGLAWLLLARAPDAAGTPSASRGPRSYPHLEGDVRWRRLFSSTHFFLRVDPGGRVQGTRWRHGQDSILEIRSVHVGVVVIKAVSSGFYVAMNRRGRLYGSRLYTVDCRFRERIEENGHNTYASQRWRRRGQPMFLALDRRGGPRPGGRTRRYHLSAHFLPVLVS
# DENV2 CPE rescue – inhibitors of DENV2 cytopathic effect, primary screen, cell-based, plate reader, single concentration; 1.7% of 350,000 active; CPE inhibition, % at 9.99 µM; DENV2-infected cells, cytopathic effect rescue; AID 651640, 2012; in the data active means CPE inhibition above about 20%, passing the limit was not always enough; inconclusive means no clear call, values can overlap the other calls; tested in BHK-21 cells;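 further: 0% = median of neutral control wells and 100% = median of positive control wells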
# ARNT-TACC3 inh – disruptors of ARNT/TACC3 protein interaction, primary screen, biochemical, AlphaScreen, single concentration; Transforming acidic coiled-coil-containing protein 3 (Homo sapiens), Q9Y6A5; AlphaScreen His-ARNT PAS-B/GST-TACC3 binding, luminescence; TACC3 fragment carries E629A point mutation; inhibition, % at 9.99 µM; 0.66% of 390,000 active;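 active means mean inhibition of replicates at least 50% and at least half of replicates each reaching 50%; inconclusive means half or more replicates reach 50% but mean below 50%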;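 further: 0% = complete ARNT plus TACC3 wells and 100% = ARNT alone without TACC3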
# FN deposit inh – inhibitors of fibronectin matrix deposition, primary screen, AH1F cells, Alexa488-fibronectin fluorescence, plate reader; 0.086% of 350,000 active; AID 743247, 2014; inhibition, % at 12.6 µM; AH1F fibroblasts, overnight;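 active means mean inhibition across replicates of 30% or more, regardless of how many single replicates reach that level; inconclusive means mean under 30% yet at least half of replicates reach 30%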;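 further: positive control wells lacked labelled fibronectin entirely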
#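 Material: AH1F fibroblast monolayer depositing Alexa488-labelled fibronectin into matrix / Amount: 10000 AH1F cells per well / Signal: fluorescence 485/525 nm / Medium: DMEM, 2% serum / Compound: single dose, pinned / Incubation: 1 h cell adhesion before compound, then overnight fibronectin incubation / Reagent: Alexa488-FN, 24 nM final / Read-out: inhibition of fibronectin deposition signal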
# SIRT5 block – SIRT5 desuccinylase inhibitors, primary screen, biochemical, fluorescence imaging, single point, set 5 | NAD-dependent protein deacylase sirtuin-5, mitochondrial (Homo sapiens), Q9NXA8 | Purified SirT5, succinyl-peptide AMC, trypsin-coupled fluorescence | inhibition, % at 15 µM | 1.1% of 330,000 active | AID 652115, 2013; in the data active means inhibition above about 15%; inconclusive means no clear call, values can overlap the other calls
# Target sequence (Q9NXA8 whole entry, looked up): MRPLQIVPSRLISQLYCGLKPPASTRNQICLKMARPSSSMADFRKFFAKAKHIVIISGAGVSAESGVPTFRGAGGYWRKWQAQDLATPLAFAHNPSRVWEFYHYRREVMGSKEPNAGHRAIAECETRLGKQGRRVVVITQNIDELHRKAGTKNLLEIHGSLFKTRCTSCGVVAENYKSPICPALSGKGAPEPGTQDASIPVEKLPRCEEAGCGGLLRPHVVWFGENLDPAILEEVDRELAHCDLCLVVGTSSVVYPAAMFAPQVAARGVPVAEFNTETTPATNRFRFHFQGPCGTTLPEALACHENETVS
# Xi reactivation – activators of inactive X chromosome reactivation, primary screen, imaging, XiGFP fibroblasts, GFP high-content imaging, set 2. XiGFP mouse fibroblasts, % GFP-positive cells imaging, 3 d; cells co-treated with 5-aza-dC sensitizer; scaled so ellipticine positive control = 100%. activation, % at 7.58 µM. 0.055% of 360,000 active;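 active means mean normalized replicate activation at least 10% and every replicate at or above 10%; inconclusive means only one of the two criteria met; inactive means mean below 10% and not all replicates reach 10%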;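 further: 0% = median of on-plate neutral control wells and 100% = ellipticine 6 µM median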
#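 Assay system: SV40-immortalized XiGFP fibroblast cells, line 68-5-11; buffer or medium: DMEM plus 5-aza-dC sensitizer; compound: one concentration, pinned; timing: compounds 3 days, fix/stain 15 min at room temperature; benchmarks: positive control ellipticine, 6 µM final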
# The depositor's hits bear a star; ? = inconclusive; / = no result shown.
SMILES,FGF22 binding,DENV2 CPE rescue,ARNT-TACC3 inh,FN deposit inh,SIRT5 block,Xi reactivation
Cc1noc(C)c1S(=O)(=O)Nc1ccc2c(c1)CC(=O)N([C@H](C)CO)C[C@H](C)[C@@H](CN(C)Cc1ccc(C(=O)O)cc1)O2,0.0,-1.6,/,/,24.6*,0.3
CCN1CCN(C2=C(NS(=O)(=O)c3ccc(NC(C)=O)cc3)C(=O)c3ccccc3C2=O)CC1,0.0,7.8,11.9,-1.5,1.4,0.0
CN(C)c1ccc(N=c2sc3ccccc3n2C)cc1,/,/,72.3*,6.2,/,/
Cc1ccc(C(=O)OCC(=O)NCc2cccs2)s1,-0.1,2.0,1.1,-1.7,-2.0,0.0
Cc1ccccc1NS(=O)(=O)c1ccc2[nH]c(=O)[nH]c2c1,42.9*,/,/,9.2,-2.1,0.4
O=C(CSc1ccc2nnc(-c3ccncc3)n2n1)Nc1ccc2c(c1)OCO2,-0.2,12.7,-3.3,7.7,-1.7,0.0
O=C(CCCn1c(=O)oc2ccccc21)Nc1ccccc1,0.2,-0.9,-4.5,11.3,-2.7,0.1
CCNC(=O)C[C@@H]1CC[C@@H]2[C@H](COc3ccc(NC(=O)c4cccc(C(F)(F)F)c4)cc3C(=O)N2C)O1,0.0,9.0,-0.9,3.8,/,-0.1
CC(C)c1cn(CC[C@H]2CC[C@@H](NS(=O)(=O)c3ccc(F)cc3)[C@H](CO)O2)nn1,-0.3,-3.7,/,0.4,2.3,0.0
CN(Cc1c(C(=O)N2CCc3ccccc3C2)nc2ccc(Cl)cn12)C(C1CC1)C1CC1,43.0*,-4.2,0.5,-2.7,-3.0,0.0
Cc1ccc(C2=NOC(C)(c3nnc(-c4ccncc4)o3)C2)cc1 (centres undefined),0.0,58.1*,-6.1,-0.4,/,-0.1
O=C(C[C@H]1CC[C@@H]2[C@H](COC[C@H](O)CN2C(=O)c2ccccc2)O1)Nc1ccc(-c2ccccc2)cc1,/,55.2*,1.9,-0.3,5.3,0.4
COc1cc(CNc2nccn3ccnc23)cc(OC)c1,0.3,36.3*,/,4.0,/,0.1
COc1ccc(N2CCN(CCCNC(=O)C(=O)c3c[nH]c4ccccc34)CC2)cc1,0.0,-11.5,48.0*,/,1.6,0.0
CCCC[n+]1c(C)sc2ccc(C)cc21,43.2*,0.8,0.0,-11.8,2.0,0.1
Cc1ccc(S(=O)(=O)N[C@@H]2CC[C@H](CCNC(=O)CN3CCOCC3)O[C@H]2CO)cc1,0.2,-8.4,-10.4,/,-3.6,-0.2
O=C(Cn1cnc2ccccc2c1=O)Nc1ccc(S(=O)(=O)N2CCCC2)cc1,-0.1,/,0.4,-1.9,16.4*,0.1
Cc1ccc(N(CC(=O)NC2CCCCC2C)S(=O)(=O)c2c(C)noc2C)cc1 (centres undefined),0.0,19.0,-4.1,0.3,0.6,0.3
Cc1ccc2[nH]c(-c3ccccc3)cc(=O)c2c1,0.1,111.5*,-6.3,-13.8,/,0.5
CC(=O)N1CCCc2cc(S(=O)(=O)Nc3ccccc3C)ccc21,43.5*,1.1,-3.6,0.6,-3.6,0.1
